# Measured values taken from PubChem BioAssay.
# The source made the active and inactive calls.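 The calls were made as follows, unless noted: active = GFP response above 150% of the DMSO level; inconclusive = fewer than 70 events counted for a yeast strain; inactive = the rest.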
# Legend:
# [1] = RPL19A-GFP modulators, yeast TOR pathway, confirmation, cell-based, S. cerevisiae, flow cytometry, cherry picks, mother/daughter gates (AID 2270;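 active = GFP response below 50% of the DMSO control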); details: S. cerevisiae RPL19A-GFP strain, 3 h, at 10 µM, stronger effect = lower value, 100 = same GFP as DMSO wells
# [2] = LAP4-GFP expression modulators in yeast, confirmation, cell-based, cherry picks, flow cytometry, mother/daughter gates (AID 2271;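 active = GFP response above 150% of the DMSO control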;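 also: ratio of sample to DMSO plate mean so 100% equals DMSO level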); details: S. cerevisiae LAP4-GFP strain, 3 h, at 10 µM, stronger effect = higher value, 100 means same as DMSO control
# Procedure, shortened: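 Measured by: GFP by flow cytometry. Test system: GFP-fusion yeast strain. Input: yeast cells seeded at OD600 of 0.2. Timing: 30 °C, 3 h compound incubation, rotating. Buffer or medium: synthetic complete medium for yeast. Benchmarks: DMSO-only negative wells, rapamycin 400 ng/mL positive wells. Compound: 10 µM single dose.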
# [3] = modulators of MEP2-GFP levels in yeast, confirmation, S. cerevisiae, flow cytometry GFP, cherry picks (AID 2272;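 active = GFP response above 150% of the DMSO control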;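 also: ratio of well signal to plate DMSO mean so 100% equals DMSO level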); details: S. cerevisiae MEP2-GFP strain, 3 h, at 10 µM, stronger effect = higher value
# [4] = AGP1-GFP expression modulators, hit retest, confirmation, cell-based, flow cytometry, S. cerevisiae, cherry picks (AID 2273);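 also: median GFP channel fluorescence over the whole cell population gate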; details: S. cerevisiae AGP1-GFP strain, 3 h, at 10 µM
# [5] = modulators of CIT2-GFP expression in yeast, confirmation, S. cerevisiae, GFP fusion, cherry picks, mother/daughter gates (AID 2274); details: S. cerevisiae CIT2-GFP strain, flow cytometry, 3 h, at 10 µM, stronger effect = higher value
# [6] = measured here: daughter cell gate
# [7] = measured here: mother cell gate
# [8] = measured here: daughter cell gate response
# [9] = measured here: mother cell gate response
Compound,GFP response vs DMSO [1],"GFP response vs DMSO [1, 6] [%]","GFP response vs DMSO [1, 7] [%]",GFP response relative to DMSO [2],"GFP response relative to DMSO [2, 8] [%]","GFP response relative to DMSO [2, 9] [%]",GFP response vs DMSO [3],"GFP response, % of DMSO [4]","GFP response, % of DMSO [5]","GFP response, % of DMSO [5, 6] [%]","GFP response, % of DMSO [5, 7] [%]"
COc1ccc(OC)c(S(=O)(=O)N2Cc3ccccc3CC2C(=O)O)c1 (stereo not drawn),100% (inactive),101,99.4,104% (inactive),101,106,106% (inactive),102% (inactive),101% (inactive),103,103
COCc1nnc(NC(=O)c2ccc(S(=O)(=O)N(C)C3CCCCC3)cc2)o1,97.6% (inactive),98.6,97.2,103% (inactive),102,104,102% (inactive),97.8% (inactive),103% (inactive),103,102
CNc1cc(CSC)nc(SCc2ccc(Cl)cc2Cl)n1,93.5% (inactive),88.6,96.1,125% (inactive),118,131,102% (inactive),90.4% (inactive),88.3% (inactive),86.2,89
CCOC(=O)c1ccc2nc(Nc3nc4ccc(F)cc4s3)sc2c1,99.6% (inactive),98.1,99.3,101% (inactive),97.5,102,101% (inactive),105% (inactive),103% (inactive),103,103
O=S(=O)(c1ccc(Oc2ccccc2)cc1)N1CCOCC1,98.2% (inactive),98.4,98.2,96.2% (inactive),95.6,97.2,100% (inactive),94.1% (inactive),93.9% (inactive),94.8,94.4
O=C(c1ccccc1F)N1CCN(c2cccc(C(F)(F)F)c2)CC1,98.2% (inactive),97.6,96.5,97.7% (inactive),101,96.4,108% (inactive),106% (inactive),95.8% (inactive),97.6,94.9
N/C(=N\OC(=O)c1cc(Br)ccc1Cl)c1ccccn1,101% (inactive),98.7,97.7,133% (inactive),125,135,110% (inactive),93.2% (inactive),112% (inactive),105,114
COc1ccc(NC(=O)c2ccccc2NC(=O)c2ccccc2)cc1,98.4% (inactive),98.4,99.2,91.5% (inactive),94.4,89.7,96.2% (inactive),102% (inactive),103% (inactive),101,102
C=CCNC(=O)/C(=C\c1ccc(OC)cc1)NC(=O)c1ccc([N+](=O)[O-])cc1,97.4% (inactive),97.6,98.7,97.3% (inactive),99.7,96.2,96.6% (inactive),100% (inactive),108% (inactive),108,110
COc1ccc(NC(=O)COC(=O)c2ccco2)c([N+](=O)[O-])c1,99.5% (inactive),98.5,96.7,103% (inactive),99.3,102,108% (inactive),98.9% (inactive),99.3% (inactive),92.7,98
COc1cccc(-c2nnc(NC(=O)c3ccc(S(=O)(=O)N4CCOCC4)cc3)o2)c1,97.6% (inactive),97.8,96.5,97.7% (inactive),99,97.4,101% (inactive),100% (inactive),100% (inactive),99.3,100
COc1cccc(CNC(=O)CCC(=O)N2Cc3cccc(OC)c3Oc3ncccc32)c1OC,99.4% (inactive),99.9,99.2,95.4% (inactive),96,94,102% (inactive),100% (inactive),104% (inactive),105,104
O=S(=O)(c1ccccc1)N1N=C(c2cccs2)CC1c1ccc(F)cc1 (stereo not drawn),99.7% (inactive),97.8,100,97.4% (inactive),94.1,101,100% (inactive),104% (inactive),97.8% (inactive),96.5,98.7
